From PubChem BioAssay AID504382 (The Scripps Research Institute Molecular Screening Center, 2011) come the findings set out here.

Screen size: about 2,500 compounds; about 460 (18%) were called active.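 Rule for the calls: active = mean activation above a cutoff of low control average plus 3 SD from the earlier screen (cut at about 12% in these data); inactive = the rest.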 A selection follows.

The experiment is described as follows: IANBD-channel fluorescence artefacts in buffer – biochemical, artefact control for cardiac RTF calcium sensitizer project, confirmation (AID 504382). The following applies: IANBD fluorescence interference counterscreen, EC20 Ca2+, at 7.2 µM, stronger effect = higher value. The method, boiled down: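 Medium: MOPS/KCl/MgCl2/EGTA/NTA/DTT buffer, pH 7.2 | Reagent: EC20 calcium, 0.472 mM | Compound dosing: 7.2 µM single dose | Times: 15 min compound exposure at 25 °C | Signal: Fluorescence, 480/540 nm | Measure: Interference relative to controls | Repeats: Triplicate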
In general terms: The purpose of a counterscreen is to sort out artefacts and off-target activity.
Take `O=c1[nH]c(=S)n(-c2ccccc2Cl)c(O)c1C=NCCN1CCNCC1`: the fluorescence artifact activation is 660% (active). On to `Cc1ccccc1N1C(=O)NC(=O)/C(=C\c2cc(Br)c(N3CCOCC3)o2)C1=O`, for which the fluorescence artifact activation was -0.03% (inactive).

Turning to `N#CC(C#N)=Cc1ccc(-c2ccccc2F)o1`, the fluorescence artifact activation is 6.89% (inactive). For `CCN(CC)c1ccc(C=C2C(=O)N(C)C(=S)N(C)C2=O)o1`, the fluorescence artifact activation was -0.01% (inactive).

As to `CCOC(=O)c1ccccc1C(=O)OCC`, the fluorescence artifact activation was 1510% (active). Consider `COc1ccc(CC(=O)N2CCN(C)CC2)cc1OC`, for which the fluorescence artifact activation is 0.89% (inactive).

With `CCCCn1c(O)c(C(=O)/C=C/c2c[nH]c3ccccc23)c(=O)[nH]c1=O`, the fluorescence artifact activation was 3% (inactive).

In the case of `N#CC(C#N)=Cc1ccc(C=C(C#N)C#N)cc1`, the fluorescence artifact activation is 0.08% (inactive). `CCN(CC)CCCOC(=O)C(OC(C)C)(c1ccccc1)c1ccccc1`: the fluorescence artifact activation was 17.1% (active). Regarding `CN1C(=O)C(=Cc2ccc(N3CCCCCC3)o2)C(=O)N(C)C1=S`, the fluorescence artifact activation was 35.9% (active).

On to `Cc1ccc(/C=C2/Sc3ccc(C(=O)N4CCC5(CC4)OCCO5)cc3NC2=O)cc1`, for which the fluorescence artifact activation was 38.7% (active). Take `Cc1cc2c(C(F)(F)F)cc(=O)oc2c2c1NCCC2`: the fluorescence artifact activation is 26.6% (active). Turning to `CN1C(=O)/C(=C/c2ccc(N3CCCCCC3)o2)C(=O)NC1=S`, the fluorescence artifact activation is 1.84% (inactive). Under `COc1ccc(N=Nc2c(O)[nH]c(=S)[nH]c2=O)cc1` stands 0.58% (inactive). For the molecule `CCOC(=O)c1cc(CC)sc1/N=C/c1c(O)[nH]c(=S)[nH]c1=O`, the fluorescence artifact activation is 1.47% (inactive). Under `Cc1ccc(N2C(=O)NC(=O)/C(=C\c3ccoc3)C2=O)cc1` stands 0.07% (inactive); under `Cc1ccccc1N1C(=O)NC(=O)/C(=C/c2ccc(N3CCOCC3)o2)C1=O`, 14.1% (active).

For `Cc1ccc(-n2c(O)c(C=NCC3CCCO3)c(=O)[nH]c2=O)c(C)c1` (configuration not stated), the fluorescence artifact activation is 0.07% (inactive). In the case of `CN1CCN(Cc2cn(C)c3ccccc23)CC1CCO` (configuration not stated), the fluorescence artifact activation is 10.6% (inactive). The same measure for `C[C@]12CCC(=O)C=C1CC[C@@H]1[C@@H]2CC[C@]2(C)C(=O)CC[C@@H]12`: 0.01% (inactive); for `O=C1NC(=O)N(Cc2ccccc2)C(=O)/C1=C\N1CCCc2ccccc21`: 2.74% (inactive). As for `O=C1NC(=O)C(=Cc2cn(CCOc3ccc4c(c3)OCO4)c3ccccc23)C(=O)N1`, the fluorescence artifact activation is 1.05% (inactive).

With `Cc1cccc(N2C(=O)NC(=O)/C(=C\c3ccc4c(c3)CCCN4Cc3ccccc3)C2=O)c1`, the fluorescence artifact activation was 0.72% (inactive). As to `COC(=O)C1=C(c2ccc(F)cc2OCc2ccccc2)C[C@@H]2CC[C@H]1N2C(=O)NCc1ccc(OC)c(OC)c1`, the fluorescence artifact activation is 57% (active). The same measure for `CN(C)P(=O)(CCl)Nc1ccccc1` (configuration not stated): 10% (inactive); for `O=c1[nH]c(O)c(C=Nc2ccccc2Oc2ccccc2)c(=O)[nH]1`: 0.37% (inactive); for `CCCCCCC(=O)N/N=C/c1c(O)n(CCc2ccccc2)c(=O)[nH]c1=O`: 0.04% (inactive). `CN1C(=O)/C(=C\c2ccc(N3CCCCC3)o2)C(=O)NC1=S`: the fluorescence artifact activation was 0.13% (inactive).

Take `COC(=O)C1=C(c2cccc(OC)c2OC)C[C@@H]2CC[C@H]1N2C(=O)NCCCOC(C)C`: the fluorescence artifact activation was 0.79% (inactive). Regarding `CC(C)C[C@H]1C(=O)N2CCC[C@H]2[C@]2(O)O[C@](NC(=O)[C@@H]3C=C4c5cccc6[nH]cc(c56)C[C@H]4N(C)C3)(C(C)C)C(=O)N12`, the fluorescence artifact activation was 0.12% (inactive). On to `COc1ccc(OC)c(-n2c(O)c(C=NCCN3CCNCC3)c(=O)[nH]c2=S)c1`, for which the fluorescence artifact activation is 3.37% (inactive). For `COC(=O)[C@H]1C[C@@H]1[C@H](NP(=O)(c1ccccc1)c1ccccc1)c1ccccc1`, the fluorescence artifact activation is 0.01% (inactive). Turning to `Nc1ccc2ccc3cccc[n+]3c2c1`, the fluorescence artifact activation is 0.21% (inactive). Under `CCN1C[C@]2(CO)CC[C@H](OC)[C@@]34C5C[C@H]6[C@H](OC)C5[C@](O)(C[C@H]6OC)[C@@H](C(OC)C23)[C@@H]14` (some centres not stated) stands 2.26% (inactive).

Turning to `Cc1cccc(-n2c(O)c(/C=C/C=Nc3ccccc3)c(=O)[nH]c2=O)c1`, the fluorescence artifact activation was 59.9% (active). Under `CN1C[C@H](CO)C=C2c3cccc4[nH]cc(c34)C[C@H]21` stands 0.35% (inactive); under `CCN1C(=O)C(=Cc2ccc(N3CCOCC3)o2)C(=O)N(CC)C1=S`, 0.14% (inactive); under `CCOCCCn1c(N)c(C(=O)Nc2sc3c(c2C(=O)OC)CCCC3)c2nc3ccccc3nc21`, 2.92% (inactive).

On to `O=C(O)C1=CC2c3ccccc3C1c1ccccc12`, for which the fluorescence artifact activation is 0.01% (inactive). In the case of `CCN(CC)c1ccc(/C=C/[N+](=O)[O-])cc1`, the fluorescence artifact activation is 3.43% (inactive). On to `COc1ccc(N2C(=O)/C(=C/c3ccc(N(C)C)o3)C(=O)NC2=S)cc1`, for which the fluorescence artifact activation was 92% (active). As for `CN1C(=O)C(=Cc2sc(=O)n(-c3ccccc3)c2N2CCCCC2)C(=O)N(C)C1=O`, the fluorescence artifact activation is -0.07% (inactive). Turning to `COc1cccc2c1C(=O)c1c(O)c3c(c(O)c1C2=O)CC(O)(C(C)=NO)CC3OC1CC(N)C(O)C(C)O1` (configuration not stated), the fluorescence artifact activation was 0.43% (inactive). For the molecule `CNS(=O)(=O)c1ccc(N=Cc2c(O)n(-c3ccccc3)c(=O)[nH]c2=O)cc1`, the fluorescence artifact activation was 8.1% (inactive). Regarding `O=C1NC(=O)N(c2ccc3c(c2)OCO3)C(=O)/C1=C/c1ccc(N2CCCC2)o1`, the fluorescence artifact activation was 0.12% (inactive). As for `Cc1ccc(C)c(Cn2c(C(=O)O)c(C=O)c3ccccc32)c1`, the fluorescence artifact activation is 0.2% (inactive).

In the case of `O=[N+]([O-])c1ccc(N2CCCC2)c2ncccc12`, the fluorescence artifact activation was 9.73% (inactive). Take `C#C[C@]1(O)CC[C@H]2[C@@H]3CCC4=Cc5nc6nc7ccccc7n6cc5C[C@]4(C)[C@H]3CC[C@@]21C`: the fluorescence artifact activation is 0.16% (inactive).

As for `O=C(CN1CCN(c2ccccc2F)CC1)Nc1cccnc1Cl`, the fluorescence artifact activation is 6.53% (inactive).

As for `CN1C(=O)C(=Cc2ccc(N3CCOCC3)o2)C(=O)N(C)C1=S`, the fluorescence artifact activation is 0.02% (inactive). `CC1(C)OC(c2ccccc2)=C/C(=C/C=C2C(=O)NC(=O)NC2=O)O1`: the fluorescence artifact activation is 0.3% (inactive).

For `Cc1cc(N(CCCl)CCCl)ccc1C=Cc1ccncn1`, the fluorescence artifact activation is 3.44% (inactive). For the molecule `CCOCCCNC(=O)C1c2cc(OC)c(OC)cc2C(=O)N2CCCCC12` (configuration not stated), the fluorescence artifact activation was 0.42% (inactive). For `COCCNC(=O)c1c(N)n(Cc2ccco2)c2nc3ccccc3nc12`, the fluorescence artifact activation is 1.48% (inactive).

With `COc1cc(/C=C2/C(=O)NC(=O)N(c3ccc(C)cc3)C2=O)cc(OC)c1OC`, the fluorescence artifact activation was 0.06% (inactive). In the case of `CN1C(=O)C(=Cc2ccc(N3CCOCC3)o2)C(=O)N(C)C1=O`, the fluorescence artifact activation was 16.2% (active). `O=[N+]([O-])c1ccc(N2CCCCCC2)c2nonc12`: the fluorescence artifact activation is 6.24% (inactive).
